# Data taken from ChEMBL document CHEMBL2417547 (J Med Chem, 2013).
# Legend:
# [1] = molecular target: T1, Cytochrome P450 11B2, mitochondrial (Homo sapiens, UniProt P19099); experiment: Inhibition of human CYP11B2 expressed in hamster V79MZh cells using [1,2-3H]-11-deoxycorticosterone as substrate; format: cell-based
# T1 sequence (P19099 whole entry): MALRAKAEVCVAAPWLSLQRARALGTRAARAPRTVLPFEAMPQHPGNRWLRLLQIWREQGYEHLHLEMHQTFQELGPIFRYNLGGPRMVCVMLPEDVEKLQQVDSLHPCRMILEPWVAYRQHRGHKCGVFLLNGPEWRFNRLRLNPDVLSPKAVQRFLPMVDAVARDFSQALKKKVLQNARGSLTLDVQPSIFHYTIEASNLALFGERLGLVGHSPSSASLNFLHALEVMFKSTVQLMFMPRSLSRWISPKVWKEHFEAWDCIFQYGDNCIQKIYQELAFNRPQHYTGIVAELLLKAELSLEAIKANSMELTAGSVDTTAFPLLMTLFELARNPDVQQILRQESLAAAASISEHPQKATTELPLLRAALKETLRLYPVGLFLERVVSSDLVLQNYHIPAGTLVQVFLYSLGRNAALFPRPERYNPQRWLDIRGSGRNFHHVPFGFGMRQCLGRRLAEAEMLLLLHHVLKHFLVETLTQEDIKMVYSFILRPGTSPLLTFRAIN
# Procedure, shortened: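 V79MZh hamster fibroblasts expressing human CYP11B1 or CYP11B2 were incubated with [1,2-3H]-11-deoxycorticosterone (100 nM) plus inhibitor at a range of concentrations. The selectivity factor is IC50(CYP11B2)/IC50(CYP11B1).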
# [2] = molecular target: T2, CYP19 (aromatase) (Homo sapiens, UniProt P11511); experiment: Inhibition of microsomal CYP19 in human placenta using [1beta-3H]-androstenedione as substrate at 2 uM by 3H2O method relative to control; details: placental microsomes, probe [1beta-3H]-androstenedione
# T2 sequence (P11511 whole entry): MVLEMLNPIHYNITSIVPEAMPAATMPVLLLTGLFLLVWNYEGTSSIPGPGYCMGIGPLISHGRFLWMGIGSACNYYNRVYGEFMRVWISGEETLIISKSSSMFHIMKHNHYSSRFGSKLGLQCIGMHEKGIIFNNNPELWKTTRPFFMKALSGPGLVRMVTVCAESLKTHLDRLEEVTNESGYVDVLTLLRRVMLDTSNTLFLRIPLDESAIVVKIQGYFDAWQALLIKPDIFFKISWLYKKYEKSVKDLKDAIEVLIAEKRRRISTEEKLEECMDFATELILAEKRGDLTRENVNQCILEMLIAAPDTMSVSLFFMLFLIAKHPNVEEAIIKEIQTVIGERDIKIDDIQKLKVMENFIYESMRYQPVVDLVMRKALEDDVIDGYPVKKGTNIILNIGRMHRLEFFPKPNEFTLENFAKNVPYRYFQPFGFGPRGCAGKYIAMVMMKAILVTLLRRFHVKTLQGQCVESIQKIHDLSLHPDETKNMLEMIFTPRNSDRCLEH
# Procedure, shortened: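 Human placental microsomes as the CYP19 source, with [1β-3H]androstenedione at 500 nM. Activity read by 3H2O release. Compound at 2 μM. Percent inhibition is the mean of at least three experiments (deviations <25%); values ≤5% are not significant.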
# [3] = Half life in rat liver S9 fraction at 1 uM by LC-MS/MS analysis; format: ADME, subcellular
# Procedure, shortened: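 Test compound at 1 μM with 1 mg/mL pooled rat liver S9, 2 mM NADPH regenerating system, 1 mM UDPGA and 0.1 mM PAPS (phase I and II), 37 °C. Sampled at 0, 5, 15 and 60 min and quenched with 2 volumes of cold acetonitrile containing internal standard. Remaining compound measured by LC-MS/MS to give t1/2 and CLint; mean of more than three repeats.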
# [4] = Half life in human liver S9 fraction at 1 uM by LC-MS/MS analysis; format: ADME, subcellular
# Procedure, shortened: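 Pooled human liver S9 fraction, 1 mg/mL, with 2 mM NADPH regenerating system, 1 mM UDPGA and 0.1 mM PAPS (phase I and II). Compound at 1 μM, 37 °C, sampled at 0, 5, 15 and 60 min. Stopped with cold acetonitrile containing internal standard. Remaining compound measured by LC-MS/MS and used to derive t1/2. Mean of more than three repeats.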
# [5] = molecular target: T3, CYP17 (Homo sapiens, UniProt P05093); experiment: Inhibition of human CYP17 expressed in Escherichia coli co-expressing rat NADPH-P450 reductase using progesterone as substrate at 2 uM relative to control; details: probe progesterone
# T3 sequence (P05093 whole entry): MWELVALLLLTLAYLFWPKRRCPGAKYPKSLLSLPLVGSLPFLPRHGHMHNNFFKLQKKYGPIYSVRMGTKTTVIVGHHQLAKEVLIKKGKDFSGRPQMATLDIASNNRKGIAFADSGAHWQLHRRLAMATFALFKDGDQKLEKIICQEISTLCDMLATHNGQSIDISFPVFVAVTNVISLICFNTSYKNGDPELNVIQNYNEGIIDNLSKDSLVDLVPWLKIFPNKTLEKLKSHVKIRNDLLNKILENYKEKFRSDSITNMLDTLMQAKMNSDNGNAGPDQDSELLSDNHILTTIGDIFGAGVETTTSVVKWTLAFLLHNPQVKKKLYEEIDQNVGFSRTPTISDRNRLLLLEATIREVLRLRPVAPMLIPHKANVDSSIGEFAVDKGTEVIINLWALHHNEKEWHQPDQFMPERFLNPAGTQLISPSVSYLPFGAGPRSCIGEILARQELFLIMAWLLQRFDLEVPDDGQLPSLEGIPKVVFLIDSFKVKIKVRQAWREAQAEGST
# Procedure, shortened: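 Human CYP17 expressed in E. coli, co-expressing rat NADPH-P450 reductase. Progesterone substrate at 25 μM with NADPH cofactor. Test compound at 2 μM. Percent inhibition is the mean of at least three experiments (deviations <25%); values ≤5% are treated as not significant.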
# [6] = organism: Homo sapiens; experiment: Selectivity factor, ratio of IC50 for human CYP11B2 to IC50 for human CYP11B1
# Procedure, shortened: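 V79MZh hamster fibroblasts expressing human CYP11B1 or CYP11B2 were incubated with [1,2-3H]-11-deoxycorticosterone (100 nM) plus inhibitor at a range of concentrations. […] The selectivity factor is IC50(CYP11B2)/IC50(CYP11B1).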
smiles,measurement,setting,value
Cc1cncc(Cc2ccc(-c3ccccc3)nc2)c1,IC50,[1],0.033 µM
same,inhibition at 2 µM,[2],1%
same,half-life at 1 µM,[3],16 min
same,half-life at 1 µM,[4],> 150 min
same,inhibition at 2 µM,[5],5%
same,Ratio IC50,[6],15.1
